# Results reported in ChEMBL document CHEMBL3751813, “Nonpeptidic Amphiphilic Xanthone Derivatives: Structure-Activity Relationship and Membrane-Targeting Properties” (J Med Chem, 2016).
# What was measured:
# Staphylococcus aureus [1] = assay: Antibacterial activity against clinical isolates of methicillin-resistant Staphylococcus aureus DM9808R after 24 hrs by […]; format: functional
# Staphylococcus aureus [2] = assay: Antibacterial activity against clinical isolates of Staphylococcus aureus DM4001R after 24 hrs by […]; format: functional
# Staphylococcus aureus [3] = assay: Antibacterial activity against clinical isolates of methicillin-resistant Staphylococcus aureus DM21455 after 24 hrs by […]; format: functional; conditions: DM21455, 24 h
# Bacillus cereus = assay: Antibacterial activity against clinical isolates of Bacillus cereus ATCC 11778 after 24 hrs by […]; format: functional; conditions: ATCC 11778, 24 h
# [4] = Hemolytic activity against New Zealand white rabbit RBC after 1 hr by microplate reader analysis; format: ADME, cell-based, Oryctolagus cuniculus, Erythrocyte; conditions: rabbit red blood cells
# Procedure, shortened: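 Rabbit RBCs spun from serum at 3,000 rpm for 10 min and washed twice in PBS. Mixed with compound in DMF at 4% v/v RBCs, 1 h at 37 °C. After centrifugation, hemoglobin in the supernatant read at 576 nm. 2% Triton X-100 was the positive control and 1% DMF the negative control.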
# [5] = Selectivity index, ratio of HC50 for hemolytic activity against New Zealand white rabbit RBC to MIC for clinical isolates of Staphylococcus aureus DM4001
# Staphylococcus aureus [6] = assay: Induction of membrane permeabilization in clinical isolates of Staphylococcus aureus DM4001 assessed as ATP leakage at MIC incubated for 10 mins by firefly luciferase based luminometry analysis; format: functional
# Procedure, shortened: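 Exponential-phase cells washed twice in 20 mM PBS pH 7 and set to OD620 0.3. Exposed 10 min at 37 °C, then spun at 4000 rpm for 5 min. Supernatant mixed with luciferase reagent (1 mM DTT, 0.5 mM D-luciferin, 1.25 µg/mL firefly luciferase). Luminescence read over 30 cycles.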
# Staphylococcus aureus [7] = assay: Induction of membrane permeabilization in clinical isolates of Staphylococcus aureus DM4001 at MIC by SYTOX green uptake assay; format: functional
# Procedure, shortened: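 Exponential-phase cells washed twice in 20 mM PBS pH 7 and adjusted to OD620 0.09. Given 3 µM SYTOX Green and kept in the dark until fluorescence was stable, then compound added. Fluorescence followed in a stirred cuvette at ex 504/em 523 nm. Melittin 10 µg/mL was the positive control. Run at least twice; one run reported.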
smiles,measurement,setting,value
COc1c(OCCCCN2CCCC2)cc2oc3cc(OCCCCN4CCCC4)c(CCC(C)C)c(O)c3c(=O)c2c1CCC(C)C,MIC,Staphylococcus aureus [1],6.25 µg/mL
same,MIC,Staphylococcus aureus [2],12.5 µg/mL
same,MIC,Staphylococcus aureus [3],6.25 µg/mL
same,MIC,Bacillus cereus,6.25 µg/mL
same,HC50 at 1 h,[4],34.8 µg/mL
same,Selectivity ratio,[5],1.4
COc1c(OCCCCN2CCC(O)CC2)cc2oc3cc(OCCCCN4CCC(O)CC4)c(CC=C(C)C)c(O)c3c(=O)c2c1CC=C(C)C,MIC,Staphylococcus aureus [1],3.12 µg/mL
same,MIC,Staphylococcus aureus [2],6.25 µg/mL
same,MIC,Staphylococcus aureus [3],12.5 µg/mL
same,MIC,Bacillus cereus,6.25 µg/mL
same,Activity,Staphylococcus aureus [6],5.938 µM
same,Activity,Staphylococcus aureus [7],50250 cps
same,HC50 at 1 h,[4],36 µg/mL
same,Selectivity ratio,[5],5.8
CCCN(C)CCCCOc1cc2oc3cc(OCCCCN(C)CCC)c(OC)c(CC=C(C)C)c3c(=O)c2c(O)c1CC=C(C)C,MIC,Staphylococcus aureus [1],25 µg/mL
same,MIC,Staphylococcus aureus [2],25 µg/mL
same,MIC,Staphylococcus aureus [3],12.5 µg/mL
same,MIC,Bacillus cereus,12.5 µg/mL
same,Activity,Staphylococcus aureus [6],3.945 µM
same,Activity,Staphylococcus aureus [7],87537 cps
same,HC50 at 1 h,[4],32.6 µg/mL
same,Selectivity ratio,[5],1.3
COc1c(OCCCCN2CCOCC2)cc2oc3cc(OCCCCN4CCOCC4)c(CC=C(C)C)c(O)c3c(=O)c2c1CC=C(C)C,MIC,Staphylococcus aureus [1],> 50 µg/mL
same,MIC,Staphylococcus aureus [2],> 50 µg/mL
same,MIC,Staphylococcus aureus [3],> 50 µg/mL
same,MIC,Bacillus cereus,> 50 µg/mL
same,Activity,Staphylococcus aureus [6],0.229 µM
same,Activity,Staphylococcus aureus [7],6358 cps
same,HC50 at 1 h,[4],> 200 µg/mL
CCN(CCO)CCCCOc1cc2oc3cc(OCCCCN(CC)CCO)c(OC)c(CC=C(C)C)c3c(=O)c2c(O)c1CC=C(C)C,MIC,Staphylococcus aureus [1],3.12 µg/mL
same,MIC,Staphylococcus aureus [2],6.25 µg/mL
same,MIC,Staphylococcus aureus [3],6.25 µg/mL
same,MIC,Bacillus cereus,3.12 µg/mL
same,Activity,Staphylococcus aureus [6],5.027 µM
same,Activity,Staphylococcus aureus [7],112772 cps
same,HC50 at 1 h,[4],31.8 µg/mL
same,Selectivity ratio,[5],5.1
COc1c(OCCCCN2CCSCC2)cc2oc3cc(OCCCCN4CCSCC4)c(CC=C(C)C)c(O)c3c(=O)c2c1CC=C(C)C,MIC,Staphylococcus aureus [1],> 50 µg/mL
same,MIC,Staphylococcus aureus [2],> 50 µg/mL
same,MIC,Staphylococcus aureus [3],> 50 µg/mL
same,MIC,Bacillus cereus,> 50 µg/mL
same,Activity,Staphylococcus aureus [6],0.005 µM
same,Activity,Staphylococcus aureus [7],7129 cps
same,HC50 at 1 h,[4],> 200 µg/mL
COc1c(OCCCCN2CCN(C(=O)OC(C)(C)C)CC2)cc2oc3cc(OCCCCN4CCN(C(=O)OC(C)(C)C)CC4)c(CC=C(C)C)c(O)c3c(=O)c2c1CC=C(C)C,MIC,Staphylococcus aureus [1],> 50 µg/mL
same,MIC,Staphylococcus aureus [2],> 50 µg/mL
same,MIC,Staphylococcus aureus [3],> 50 µg/mL
same,MIC,Bacillus cereus,> 50 µg/mL
same,HC50 at 1 h,[4],> 200 µg/mL
COc1c(OCCCCN2CCCCC2)cc2oc3cc(OCCCCN4CCCCC4)c(CC=C(C)C)c(O)c3c(=O)c2c1CC=C(C)C,MIC,Staphylococcus aureus [1],1.56 µg/mL
same,MIC,Staphylococcus aureus [2],0.78 µg/mL
same,MIC,Staphylococcus aureus [3],1.56 µg/mL
same,MIC,Bacillus cereus,6.25 µg/mL
same,Activity,Staphylococcus aureus [6],0.626 µM
same,Activity,Staphylococcus aureus [7],2797 cps
same,Selectivity ratio,[5],24.7
CCCCCCN(C)CCCCOc1cc2oc3cc(OCCCCN(C)CCCCCC)c(OC)c(CC=C(C)C)c3c(=O)c2c(O)c1CC=C(C)C,MIC,Staphylococcus aureus [1],50 µg/mL
same,MIC,Staphylococcus aureus [2],50 µg/mL
same,MIC,Staphylococcus aureus [3],50 µg/mL
same,MIC,Bacillus cereus,50 µg/mL
same,Activity,Staphylococcus aureus [6],8.545 µM
same,Activity,Staphylococcus aureus [7],74047 cps
same,HC50 at 1 h,[4],> 200 µg/mL
same,Selectivity ratio,[5],> 4
CCCN(CC)CCCCOc1cc2oc3cc(OCCCCN(CC)CCC)c(OC)c(CC=C(C)C)c3c(=O)c2c(O)c1CC=C(C)C,MIC,Staphylococcus aureus [1],6.25 µg/mL
same,MIC,Staphylococcus aureus [2],6.25 µg/mL
same,MIC,Staphylococcus aureus [3],12.5 µg/mL
same,MIC,Bacillus cereus,25 µg/mL
same,Activity,Staphylococcus aureus [6],12.736 µM
same,Activity,Staphylococcus aureus [7],82176 cps
same,HC50 at 1 h,[4],63.3 µg/mL
same,Selectivity ratio,[5],5.1
CCN(CCCCOc1cc2oc3cc(OCCCCN(CC)C(C)C)c(OC)c(CC=C(C)C)c3c(=O)c2c(O)c1CC=C(C)C)C(C)C,MIC,Staphylococcus aureus [1],12.5 µg/mL
same,MIC,Staphylococcus aureus [2],25 µg/mL
same,MIC,Staphylococcus aureus [3],25 µg/mL
same,MIC,Bacillus cereus,12.5 µg/mL
same,Activity,Staphylococcus aureus [6],5.407 µM
same,Activity,Staphylococcus aureus [7],97824 cps
same,HC50 at 1 h,[4],54.6 µg/mL
same,Selectivity ratio,[5],2.2
COc1c(OCCCCN2CCNCC2)cc2oc3cc(OCCCCN4CCNCC4)c(CC=C(C)C)c(O)c3c(=O)c2c1CC=C(C)C,MIC,Staphylococcus aureus [1],6.25 µg/mL
same,MIC,Staphylococcus aureus [2],6.25 µg/mL
same,MIC,Staphylococcus aureus [3],12.5 µg/mL
same,MIC,Bacillus cereus,12.5 µg/mL
same,Activity,Staphylococcus aureus [6],3.154 µM
same,Activity,Staphylococcus aureus [7],24629 cps
same,HC50 at 1 h,[4],72.1 µg/mL
same,Selectivity ratio,[5],11.5
CCN(C)CCCCOc1cc2oc3cc(OCCCCN(C)CC)c(OC)c(CC=C(C)C)c3c(=O)c2c(O)c1CC=C(C)C,MIC,Staphylococcus aureus [1],6.25 µg/mL
same,MIC,Staphylococcus aureus [2],1.56 µg/mL
same,MIC,Staphylococcus aureus [3],1.56 µg/mL
same,MIC,Bacillus cereus,6.25 µg/mL
same,Activity,Staphylococcus aureus [6],1.734 µM
same,Activity,Staphylococcus aureus [7],12456 cps
same,HC50 at 1 h,[4],25.1 µg/mL
same,Selectivity ratio,[5],16.1
CCCCN(CC)CCCCOc1cc2oc3cc(OCCCCN(CC)CCCC)c(OC)c(CC=C(C)C)c3c(=O)c2c(O)c1CC=C(C)C,MIC,Staphylococcus aureus [1],6.25 µg/mL
same,MIC,Staphylococcus aureus [2],12.5 µg/mL
same,MIC,Staphylococcus aureus [3],25 µg/mL
same,MIC,Bacillus cereus,25 µg/mL
same,Activity,Staphylococcus aureus [6],12.48 µM
same,Activity,Staphylococcus aureus [7],64790 cps
same,HC50 at 1 h,[4],> 200 µg/mL
same,Selectivity ratio,[5],> 16
COc1c(OCCCCn2cncn2)cc2oc3cc(OCCCCn4cncn4)c(CC=C(C)C)c(O)c3c(=O)c2c1CC=C(C)C,MIC,Staphylococcus aureus [1],> 50 µg/mL
same,MIC,Staphylococcus aureus [2],> 50 µg/mL
same,MIC,Staphylococcus aureus [3],> 50 µg/mL
same,MIC,Bacillus cereus,> 50 µg/mL
same,Activity,Staphylococcus aureus [6],0.416 µM
same,Activity,Staphylococcus aureus [7],1979 cps
same,HC50 at 1 h,[4],> 200 µg/mL
COc1c(OCCCCN2CCCC2)cc2oc3cc(OCCCCN4CCCC4)c(CC=C(C)C)c(O)c3c(=O)c2c1CC=C(C)C,MIC,Staphylococcus aureus [1],1.56 µg/mL
same,MIC,Staphylococcus aureus [2],1.56 µg/mL
same,MIC,Staphylococcus aureus [3],1.56 µg/mL
same,MIC,Bacillus cereus,6.25 µg/mL
same,Activity,Staphylococcus aureus [6],0.465 µM
same,Activity,Staphylococcus aureus [7],814 cps
same,Selectivity ratio,[5],16
COc1c(OCCCCn2cccn2)cc2oc3cc(OCCCCn4cccn4)c(CC=C(C)C)c(O)c3c(=O)c2c1CC=C(C)C,MIC,Staphylococcus aureus [1],> 50 µg/mL
same,MIC,Staphylococcus aureus [2],> 50 µg/mL
same,MIC,Staphylococcus aureus [3],> 50 µg/mL
same,MIC,Bacillus cereus,> 50 µg/mL
same,Activity,Staphylococcus aureus [6],0.31 µM
same,Activity,Staphylococcus aureus [7],3445 cps
same,HC50 at 1 h,[4],> 200 µg/mL
COc1c(OCCCCI)cc2oc3cc(OCCCCI)c(CC=C(C)C)c(OCCCCI)c3c(=O)c2c1CC=C(C)C,MIC,Staphylococcus aureus [1],> 50 µg/mL
same,MIC,Staphylococcus aureus [2],> 50 µg/mL
same,MIC,Staphylococcus aureus [3],> 50 µg/mL
same,MIC,Bacillus cereus,50 µg/mL
same,HC50 at 1 h,[4],> 200 µg/mL
COc1c(OCCCCn2ccnc2)cc2oc3cc(OCCCCn4ccnc4)c(CC=C(C)C)c(O)c3c(=O)c2c1CC=C(C)C,MIC,Staphylococcus aureus [1],> 50 µg/mL
same,MIC,Staphylococcus aureus [2],> 50 µg/mL
same,MIC,Staphylococcus aureus [3],> 50 µg/mL
same,MIC,Bacillus cereus,> 50 µg/mL
same,HC50 at 1 h,[4],> 200 µg/mL
COc1c(OCCCCN(CCO)CCO)cc2oc3cc(OCCCCN(CCO)CCO)c(CC=C(C)C)c(O)c3c(=O)c2c1CC=C(C)C,MIC,Staphylococcus aureus [1],1.56 µg/mL
same,MIC,Staphylococcus aureus [2],3.12 µg/mL
same,MIC,Staphylococcus aureus [3],0.78 µg/mL
same,MIC,Bacillus cereus,3.12 µg/mL
same,Activity,Staphylococcus aureus [6],3.741 µM
same,Activity,Staphylococcus aureus [7],59694 cps
same,HC50 at 1 h,[4],60.6 µg/mL
COc1c(OCCCCN2C(=O)c3ccccc3C2=O)cc2oc3cc(OCCCCN4C(=O)c5ccccc5C4=O)c(CC=C(C)C)c(O)c3c(=O)c2c1CC=C(C)C,MIC,Staphylococcus aureus [1],> 50 µg/mL
same,MIC,Staphylococcus aureus [2],> 50 µg/mL
same,MIC,Staphylococcus aureus [3],> 50 µg/mL
same,MIC,Bacillus cereus,> 50 µg/mL
same,HC50 at 1 h,[4],> 200 µg/mL
COc1c(OCCCCN(C)C)cc2oc3cc(OCCCCN(C)C)c(CCC(C)C)c(O)c3c(=O)c2c1CCC(C)C,MIC,Staphylococcus aureus [1],25 µg/mL
same,MIC,Staphylococcus aureus [2],12.5 µg/mL
same,MIC,Staphylococcus aureus [3],12.5 µg/mL
same,MIC,Bacillus cereus,12.5 µg/mL
same,HC50 at 1 h,[4],60.7 µg/mL
same,Selectivity ratio,[5],4.9
O=c1c2ccc(OCCCCN3CCCC3)cc2oc2cc(OCCCCN3CCCC3)cc(O)c12,MIC,Staphylococcus aureus [1],> 50 µg/mL
same,MIC,Staphylococcus aureus [2],> 50 µg/mL
same,MIC,Staphylococcus aureus [3],> 50 µg/mL
same,MIC,Bacillus cereus,> 50 µg/mL
same,HC50 at 1 h,[4],> 200 µg/mL
